Screening data (PubChem BioAssay)
Cl transport mod: KCC2 cotransporter modulators, thallium flux, primary screen, cell-based, HEK293 KCC2, FluoZin-2 fluorescence, MLSMR; B-score of Tl+ flux slope (higher = more flux/activation; lower = inhibition) at 10 µM; Solute carrier family 12 member 5 (Homo sapiens), Q9H2X9; KCC2 cells, thallium flux FluoZin-2 fluorescence; 2.2% of 190,000 active; AID 1456, 2008;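 active = thallium flux slope and its plate-corrected score both differing from the plate sample mean at a set confidence after two filtering rounds, in either direction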;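 also: slope of fluorescence scaled to starting intensity during 10 to 20 s after thallium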
Rad51 HR inh: human RAD51 strand exchange inhibitors, primary screen, biochemical, fluorescence; DNA repair protein RAD51 homolog 1 (Homo sapiens), Q06609; hRad51 DNA strand exchange, fluorescence dequenching; inhibition, % at 10 µM; 0.085% of 200,000 active; AID 1385, 2008;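 active = inhibition above 40% at the single screening dose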;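 also: 0% = DMSO control wells and 100% = blanks with heterologous ssDNA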
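Assay system: Human Rad51 nucleoprotein filaments preassembled on unlabelled ssDNA | Reagent: Donor/quencher-labelled 47-bp dsDNA substrate | Doses: One concentration, 10 µM final | Times: 37 °C 15-min filament assembly, 30-min compound preincubation, 15-min exchange | Technique: Fluorescein emission 520 nm, excitation 485 nm | Benchmarks: Plate control and blank wells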
CHT allo act: CHT positive allosteric modulators, primary screen, cell-based, membrane potential dye, choline EC20. High affinity choline transporter 1 (Homo sapiens), Q9GZV3. CHT-expressing cells; hits give high values; LV-AA mutant CHT in HEK293 cells. B-score at 10 µM. 0.49% of 310,000 active;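 active = initial fluorescence not abnormally high and integrated response B-score, plate-corrected, over 3 SD above library mean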
Target sequence (Q9GZV3 whole entry, looked up): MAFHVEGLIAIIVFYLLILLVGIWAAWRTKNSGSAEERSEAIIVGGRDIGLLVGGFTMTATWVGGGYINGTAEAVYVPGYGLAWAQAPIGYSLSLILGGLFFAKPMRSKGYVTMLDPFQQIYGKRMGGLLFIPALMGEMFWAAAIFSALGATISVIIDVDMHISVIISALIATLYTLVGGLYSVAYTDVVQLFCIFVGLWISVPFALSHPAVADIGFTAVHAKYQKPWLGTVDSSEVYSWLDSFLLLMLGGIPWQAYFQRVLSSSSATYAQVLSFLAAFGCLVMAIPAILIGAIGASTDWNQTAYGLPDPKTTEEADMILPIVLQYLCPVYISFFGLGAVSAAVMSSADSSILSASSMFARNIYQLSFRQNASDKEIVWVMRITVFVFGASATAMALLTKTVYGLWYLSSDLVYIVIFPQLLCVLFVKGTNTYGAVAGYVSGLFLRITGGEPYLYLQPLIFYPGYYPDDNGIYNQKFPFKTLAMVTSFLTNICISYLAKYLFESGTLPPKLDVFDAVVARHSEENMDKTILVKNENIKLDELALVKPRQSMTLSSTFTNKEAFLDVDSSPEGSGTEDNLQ
CHT block: inhibitors of human choline transporter CHT | High affinity choline transporter 1 (Homo sapiens), Q9GZV3 | CHT-expressing cells, membrane potential dye, choline response; hits give low values | B-score at 10 µM | 0.86% of 310,000 active;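 active = B-score over 3 SD under the library average, and starting fluorescence ratio not unusually high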;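 also: choline stimulus applied at its EC90 after an EC20 pre-addition; B-score computed on integrated fluorescence ratio after choline addition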
CHT inh conf: CHT inhibitors, confirmation, cell-based, membrane potential dye, duplicate | shares compounds with CHT block | CHT-expressing cells, choline membrane potential dye; LV-to-AA substituted CHT, HEK293 cells | CHT activity remaining % of control (hits give low values), % at 10 µM | 70% of 2,400 active;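 active = choline transporter activity left, mean of duplicates at 10 µM, below buffer-only control mean minus 3 SD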;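 also: depolarization triggered by choline at its EC90 following an EC20 pre-addition; 0% = hemicholinium-3 full block and 100% = buffer-only control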
HEK293 CHT ctr: membrane potential effects in parental HEK293, counter-screen for CHT inhibitor project, cell-based, membrane potential dye | shares compounds with CHT block | choline response; active = decrease or increase beyond buffer ±3SD | membrane potential ratio readout (active if shifted either direction beyond buffer ±3SD; no single direction) at 10 µM | 4% of 2,400 active | AID 493222, 2011;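 also: parental cells lack the transporter so any hit is non-specific; ratio is peak minus trough fluorescence over baseline after EC90 choline challenge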
* marks the source's active call; other numbers are inactive results. Shown are actives, neighbours in structure and some others; about 2.6% of the full set was active somewhere.

CCCCCNC(=O)c1ccc2c(=O)[nH]c3c(C(=O)NCC4CCCO4)sc(=S)n3c2c1 (stereo unspecified) was read as Cl transport mod -1.8, Rad51 HR inh -3, CHT allo act inactive, CHT block -7.8*, CHT inh conf 35%* and HEK293 CHT ctr inactive.
Screening S=C(Nc1cccc2ccccc12)N1CCN(c2ncccn2)CC1 returned Cl transport mod 0.033, Rad51 HR inh -3, CHT allo act inactive and CHT block inactive.
Screening Cc1ccc(CS(=O)Cc2ccc(C(=O)NCc3ccc4c(c3)OCO4)o2)cc1 (stereo unspecified) returned CHT allo act inactive and CHT block inactive.
`O=C(COc1ccccc1)Nn1cnc2ccccc21` gave Rad51 HR inh 3, CHT allo act inactive and CHT block inactive.
For COc1ccc(CNC(=O)[C@H](C)NC(=O)N2CCn3c2nc2ccccc23)cc1 the results were CHT allo act inactive, CHT block -6*, CHT inh conf 47%* and HEK293 CHT ctr inactive.
COc1ccccc1CNC(=O)CCC1N=C2c3ccccc3N=C(SCC(=O)NCC3CCCO3)N2C1=O (stereo unspecified) was read as CHT allo act inactive and CHT block inactive.
Screening CC1(c2ccccc2)NC(=O)N(CC(=O)NCc2cccc(Cl)c2)C1=O (stereo unspecified) returned CHT allo act inactive and CHT block inactive.
Screening Cc1cccnc1NC(=O)CCn1c(=O)oc2ccccc21 returned CHT allo act inactive and CHT block inactive.
Screening O=C(Nc1ccc(F)cc1F)c1ccc2nc(N3CCOCC3)sc2c1 returned CHT allo act inactive, CHT block -11*, CHT inh conf inactive and HEK293 CHT ctr inactive.
CCN(CC)S(=O)(=O)c1ccc2[nH]c(=O)cc(C(=O)NCc3ccccc3)c2c1 was read as CHT allo act inactive and CHT block inactive.
For CC1CCCCC1NC(=O)CCC(=O)N1CCOc2ccc(Cl)cc21 (stereo unspecified) the results were CHT allo act inactive and CHT block inactive.
`CCn1cc(C(=O)NCCCN2CCN(C)CC2)c(=O)c2cc(S(=O)(=O)N3CCc4ccccc4C3)ccc21` gave Cl transport mod 0.35, Rad51 HR inh 2, CHT allo act inactive, CHT block -9.1*, CHT inh conf inactive and HEK293 CHT ctr inactive.
For N#C/C(=C(/O)COc1ccc(Br)cc1)c1nnc2n1CCCCC2 the results were Cl transport mod 0.36, Rad51 HR inh 7, CHT allo act inactive and CHT block inactive.
Screening O=C(Nc1cc([N+](=O)[O-])ccc1N1CCCC1)c1ccccc1 returned Cl transport mod 0.31, Rad51 HR inh 8, CHT allo act inactive and CHT block inactive.
`O=C(CS(=O)(=O)Nc1ccc(F)cc1Cl)Nc1ccc(F)cc1Cl` gave CHT allo act inactive, CHT block -11*, CHT inh conf 66%* and HEK293 CHT ctr inactive.
For Cc1ccc(F)cc1NC(=O)c1ccc(NS(=O)(=O)c2ccc(Br)s2)cc1 the results were Cl transport mod -1.4, Rad51 HR inh -10, CHT allo act inactive, CHT block -7.1*, CHT inh conf 50%* and HEK293 CHT ctr inactive.
`Cc1cccc(-c2ncc(CN3CCN(C4CCCC4)C(CCO)C3)cn2)c1` (stereo unspecified) gave Cl transport mod -0.17, Rad51 HR inh 7, CHT allo act inactive and CHT block inactive.
`CC(=O)c1cc2c(cc1NC(=O)CCNC(=O)c1ccccc1Cl)OCO2` gave Cl transport mod -0.67, Rad51 HR inh -5, CHT allo act inactive, CHT block -5.6*, CHT inh conf 50%* and HEK293 CHT ctr inactive.
For O=C(NN1C(=O)/C(=C/c2cccc(O)c2)SC1=S)c1ccccc1O the results were CHT allo act inactive, CHT block -5.2*, CHT inh conf 68%* and HEK293 CHT ctr inactive.
